Bioassay records as filed in PubChem BioAssay.
Sampled rows, rich in hits. Any-hit rate of the full collection: about 2.7%.
OX1R antag-1 – OX1R (HCRTR1) antagonists, primary screen, fluorescence, CHO/OX1R cells, Fluo-8 calcium, orexin A | Fluo-8 calcium fluorescence | inhibition, % at 5 µM | hit rate 0.43% among 330,000 | AID 434989, 2010;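 active = inhibition above its plate's threshold, mean inhibition of all tested compounds on the plate plus 3 SD, cut at about 37% in these data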
OX1R antag-2 – antagonists of human orexin 1 receptor (OX1R) | Orexin/Hypocretin receptor type 1 (Homo sapiens), O43613 | OX1R-expressing cells, FRET antagonist read-out | inhibition, % at 6.6 µM | hit rate 1.8% among 330,000; in the data active = inhibition mostly above about 38%, no sharp cut-off; inactive = mostly below about 40%
CHO parental Ca – ATP-evoked calcium signal inhibitors, parental CHO, primary screen, counter-screen for OX1R antagonist project, cell-based, fluorescence, Fluo-8 calcium dye; hit rate 0.63% among 330,000; inhibition, % at 5.6 µM; parental CHO-K1, ATP-induced calcium, Fluo-8 fluorescence;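 active = inhibition above that plate's mean sample inhibition plus 3 SD, cut at about 26% in these data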
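Assay system: parental CHO cells; Read-out basis: percent inhibition of ATP-evoked calcium rise, normalized to controls; Benchmarks: ATP and no-ATP DMSO wells; Compound dosing: single nominal dose of 5.6 µM per compound; Signal: Fluo-8 calcium dye fluorescence; Also added: ATP as calcium-mobilizing challenge; Repeats: singlicate.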
OXTR agonist – human OXTR agonists, primary screen, fluorescence, CHO-OTR cells, Fluo-8 calcium | Oxytocin receptor (Homo sapiens), P30559 | Fluo-8 calcium fluorescence; normalized: DMSO 0%, oxytocin 100% | activation, % at 3 µM | hit rate 0.32% among 320,000;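 active = activation above the mean of all tested compounds plus 3 SD, cutoff set per screening run, cut at about 20% in these data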;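 note: peak over basal fluorescence ratio from a 100 s FLIPR kinetic read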
Target sequence (P30559 whole entry, looked up): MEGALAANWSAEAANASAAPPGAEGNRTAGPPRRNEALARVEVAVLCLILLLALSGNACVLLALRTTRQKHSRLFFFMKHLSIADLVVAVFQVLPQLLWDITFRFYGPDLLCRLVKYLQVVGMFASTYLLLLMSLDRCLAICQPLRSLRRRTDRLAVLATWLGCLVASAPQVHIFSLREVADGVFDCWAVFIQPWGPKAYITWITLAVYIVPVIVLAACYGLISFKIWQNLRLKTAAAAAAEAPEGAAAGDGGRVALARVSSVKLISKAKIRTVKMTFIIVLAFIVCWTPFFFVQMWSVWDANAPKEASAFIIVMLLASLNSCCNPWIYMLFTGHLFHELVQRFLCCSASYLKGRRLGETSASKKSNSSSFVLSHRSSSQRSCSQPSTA
OXTR potentiator – human OXTR potentiators, primary screen, fluorescence, CHO-OTR cells, Fluo-8 calcium | Oxytocin receptor (Homo sapiens), P30559 | Fluo-8 calcium fluorescence, potentiator mode; 0% = oxytocin EC15, 100% = EC100 | activation, % at 3 µM | hit rate 0.061% among 320,000 | AID 2445, 2010;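 active = activation above that plate's cutoff, the mean activation of tested compounds plus 3 SD, cut at about 6.6% in these data, passing the limit was not always enough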
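Measured by – Fluo-8 calcium dye fluorescence · Test system – human OTR in CHO cells · Dosing – one concentration, 3.0 µM compound · Controls – EC15 oxytocin alone as 0%, 75 nM oxytocin as 100% · Evaluation – normalized max/min fluorescence ratio, % activation · Timing – 6 min pre-incubation, 100 s read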
V1aR counter – agonists of human V1a receptor, primary screen, counter-screen for OXTR agonist project, fluorescence, CHO-V1R cells; Vasopressin V1a receptor (Homo sapiens), P37288; Fluo-8 calcium fluorescence, agonist mode; 0% DMSO, 100% 3 nM vasopressin; activation, % at 3 µM; hit rate 0.25% among 320,000; AID 2797, 2010;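 active = activation above the mean activation of all tested compounds plus 3 SD, per screening run, cut at about 20% in these data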;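 note: signal is peak over basal fluorescence ratio across a 100 second FLIPR read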
OX1R Ca confirm – OX1R (HCRTR1) antagonists, confirmation, fluorescence, CHO/OX1R cells, Fluo-8 calcium, orexin A; shares compounds with OX1R antag-1; orexin A calcium Fluo-8 fluorescence; inhibition, % at 5 µM; hit rate 38% among 1,100; AID 492963, 2010; in the data active = inhibition above about 29%
CHO Ca triplic – ATP-evoked calcium inhibition in parental CHO, counter-screen for OX1R antagonist project, cell-based, fluorescence, CHO-K1, triplicate. shares compounds with OX1R antag-1. ATP-induced calcium, Fluo-8 fluorescence. inhibition, % at 5.6 µM. hit rate 9.3% among 1,100. AID 492965, 2010;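 active = inhibition above a per-plate limit, the mean inhibition of that plate's test compounds plus 3 SD, cut at about 25% in these data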
Hits are given with their value; 0 = inactive; - = not tested or not shown.

SMILES	OX1R antag-1	OX1R antag-2	CHO parental Ca	OXTR agonist	OXTR potentiator	V1aR counter	OX1R Ca confirm	CHO Ca triplic
Cc1ccc(C(=O)CSC2=C(C#N)C(c3ccco3)CC(=O)N2)c(C)c1 (stereo unspecified)	0	0	0	51.5	0	52.8	38.9	0
NC(=O)c1cccn1Cc1ccccc1Cl	0	0	0	0	0	0	-	-
Cc1cc(C)c(C(N)=O)c(SCC(=O)c2cc(C)c(C)cc2C)n1	0	0	0	0	0	0	-	-
CCC(=O)c1ccc(OC(=O)c2ccc(Br)o2)cc1	0	0	0	35	0	44	38	39
O=c1cc(-c2cccc([N+](=O)[O-])c2)[nH][nH]1	0	0	0	0	0	0	-	-
Cc1noc(C)c1-c1nc(CS(=O)(=O)c2ccccc2)no1	0	0	0	0	0	0	-	-
C[C@@H]1C(c2cccc(Cl)c2)=NN(c2ccc(Br)cc2)[C@H]1C(=O)N1CCOC1=O	0	0	0	-	-	-	-	-
O=C(N/N=C/c1ccc([N+](=O)[O-])cc1)c1cccc2cc[nH]c12	0	0	0	0	0	0	-	-
COc1ccc(NS(=O)(=O)c2ccc(SC)cc2)cc1	56.6	0	0	0	0	0	0	0
O=C(Nc1ccc(C(=O)NCCCN2CCN(c3ccc(F)cc3)CC2)cc1)C1=CSCCO1	0	0	0	29	0	26	44	27
O=C(Nc1ccc(Br)cc1F)c1cccnc1	0	0	0	0	0	0	-	-
COc1cc(/C=C(\C#N)C(N)=O)ccc1OCc1c(C)no[n+]1[O-]	0	0	0	0	0	0	-	-
Cc1nn(-c2ccccc2)c2sc(C(=O)NNC(=O)COc3cccc4ccccc34)cc12	0	0	0	0	0	0	-	-
CCOC(=O)c1oc2ccc(S(=O)(=O)Nc3ccc4c(c3)n(C)c(=O)n4C)cc2c1C	46.8	0	0	0	0	0	0	0
O=C(NC(=S)Nc1cc(C(F)(F)F)ccc1N1CCOCC1)c1ccco1	0	0	0	0	0	0	-	-
O=C(c1ccco1)N1CCN(c2ncccn2)CC1	0	0	0	0	0	0	0	0
COCC(=O)NC1CCN(CC(=O)Nc2ccccc2[N+](=O)[O-])CC1	0	0	0	0	0	0	-	-
CCOc1ncccc1C(=O)Nc1ccc(OC)c(S(=O)(=O)N2CCCCC2)c1	0	0	0	0	0	0	-	-
Oc1ccc(Cl)cc1CNCc1ccc(Cl)cc1	0	0	0	0	0	0	-	-
COc1ccc(NC(=O)CSc2nc3c(c(=O)n2-c2ccccc2OC)SCC3)cc1	0	0	0	0	0	0	-	-
CC(=O)c1ccc(NC(=O)Cc2ccsc2)cc1	0	0	0	0	0	0	-	-
CCc1ccc(OCC(=O)NNC(=O)C2CCC2)cc1	0	0	0	0	0	0	-	-
Cc1nc2ccc(NC(=O)c3ccccc3)cc2s1	0	0	0	0	0	0	-	-
CC(C)(O)c1[nH]c2cc(F)ccc2c1C(C)(C)O	0	0	0	0	0	0	-	-
Cc1ccc(-n2nnnc2SCn2nnc3ccccc3c2=O)c(C)c1	42	0	0	0	0	0	0	0
SMILES	OX1R antag-1	OX1R antag-2	CHO parental Ca	OXTR agonist	OXTR potentiator	V1aR counter	OX1R Ca confirm	CHO Ca triplic
O=C(CN1C(=O)C(=O)N(C2CCCC2)C1=O)Nc1ccc(N2CCOCC2)cc1	0	0	0	0	0	0	-	-
CCCN(C(=O)CSCc1ccc(Cl)cc1)c1c(N)n(Cc2ccccc2)c(=O)[nH]c1=O	0	0	0	0	0	0	-	-
CC(NC(=O)CNC(=S)N(Cc1cccs1)C1CCCC1)c1ccccc1 (stereo unspecified)	0	0	0	0	0	0	-	-
NC(=O)c1c(NC(=O)COC(=O)c2ccc(S(=O)(=O)Nc3ccccc3)cc2)sc2c1CCCC2	0	0	0	0	0	0	-	-
CCOc1ccc(NS(=O)(=O)c2ccc(NC(=S)NC(=O)CC(C)C)cc2)cc1	0	0	0	20	0	23	0	0
COc1cccc2sc(NNC(=O)COc3ccccc3)nc12	0	0	0	0	0	0	-	-
Cc1cc(OCc2cc(C(=O)N3CCN(C)C(=O)[C@@H]3C)no2)cc(C)c1Cl	43	0	0	0	0	0	0	28
CCOc1ccccc1-c1nc(-c2ccc(NC(=O)Cc3ccc(OC)cc3)cc2)no1	0	0	0	0	0	0	-	-
O=C(/C=C/c1ccc(S(=O)(=O)NCc2ccco2)cc1)NCc1cccc(Cl)c1	53.7	0	0	0	0	0	0	0
Cc1ccnn1CC(=O)N/N=C/c1cccs1	0	0	0	0	0	0	-	-
Cc1ccc(NC(=O)C2=C(c3ccccc3)S(=O)(=O)CCS2(=O)=O)cc1	0	0	0	0	0	0	43	0
CC(c1ccccc1)C(Cc1nc2ccccc2[nH]1)c1nc2ccccc2[nH]1 (stereo unspecified)	45.1	0	0	0	0	0	0	0
CCc1cc2c(COC(=O)c3cc(S(=O)(=O)N4CCOCC4)ccc3F)cc(=O)oc2cc1O	0	0	0	0	0	0	0	0
Fc1ccc2nc(Nc3nc4c(F)cccc4s3)sc2c1	68	0	0	0	0	0	51	0
Cc1ccc(NC(=O)Cn2nc(C(=O)O)c3ccccc3c2=O)c([N+](=O)[O-])c1	0	0	0	0	0	0	-	-
CCOc1ccc(N(CC(=O)NCc2ccccc2Cl)S(=O)(=O)c2c(C)noc2C)cc1	0	0	0	0	0	0	-	-
O=C(NCCc1ccccc1)c1ccc2c(c1)S(=O)(=O)c1cc(Cl)ccc1C2=O	0	0	0	0	0	0	-	-
COC(=O)c1nc2nc(C)cc(C(F)(F)F)n2n1	0	0	0	0	0	0	-	-
CC(=O)Oc1ccc2nc(-c3ccc(Br)o3)oc(=O)c2c1	0	0	0	0	0	0	-	-
CCOC(CNC(=O)C(=O)Nc1cc2c3c(c1)CCN3C(=O)CC2)OCC	0	0	0	0	0	0	-	-
COc1ccc(S(=O)(=O)N(C)C[C@H]2Oc3ccc(NC(=O)NC4CCCCC4)cc3C(=O)N([C@H](C)CO)C[C@@H]2C)cc1	0	0	0	0	0	0	-	-
O=C1CCCC2=C1C(c1cccs1)n1nc(SCc3ccccc3F)nc1N2 (stereo unspecified)	0	0	0	0	0	0	-	-
